How the values were obtained:
Coagulation factor VII = molecular target: T1, Coagulation factor VII (Homo sapiens, UniProt P08709); test: Binding affinity to f7a/TF complex
T1 sequence (P08709 whole entry): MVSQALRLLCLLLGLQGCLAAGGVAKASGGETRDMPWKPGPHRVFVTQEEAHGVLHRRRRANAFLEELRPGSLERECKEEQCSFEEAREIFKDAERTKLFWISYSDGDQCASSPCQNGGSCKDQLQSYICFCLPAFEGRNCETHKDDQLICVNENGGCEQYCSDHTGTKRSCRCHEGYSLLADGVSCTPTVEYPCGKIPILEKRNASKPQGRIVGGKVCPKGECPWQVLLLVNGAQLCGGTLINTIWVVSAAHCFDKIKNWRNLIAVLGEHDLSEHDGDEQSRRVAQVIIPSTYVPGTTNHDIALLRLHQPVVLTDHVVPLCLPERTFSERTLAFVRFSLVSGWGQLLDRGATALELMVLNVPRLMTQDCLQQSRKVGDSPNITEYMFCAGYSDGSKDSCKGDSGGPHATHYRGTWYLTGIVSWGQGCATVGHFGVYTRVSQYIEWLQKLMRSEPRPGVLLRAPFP

[1] = Anticoagulant potency in human plasma by aPTT assay; assay type: functional
Procedure, shortened: (§1)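 Clotting time measured at 37 °C in human plasma on an automated coagulometer, following the manufacturer's instructions. Tissue-factor-dependent clotting was read by PT. Tissue-factor-independent (intrinsic pathway) clotting was read by aPTT.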

[2] = molecular target: Coagulation factor VII/tissue factor (Homo sapiens) (UniProt P08709+P13726); test: Anticoagulant potency in human plasma by PT assay; assay type: functional, cell-free; procedure, shortened: as §1
Coagulation factor X = Coagulation factor X (Homo sapiens, UniProt P00742); test: Binding affinity to f10a
Coagulation factor X, sequence (P00742 41-179 limits assumed): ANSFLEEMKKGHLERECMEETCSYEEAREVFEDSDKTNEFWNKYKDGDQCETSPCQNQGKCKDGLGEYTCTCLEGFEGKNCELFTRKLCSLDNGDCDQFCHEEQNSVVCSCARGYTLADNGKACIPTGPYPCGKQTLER
Coagulation factor X, sequence (P00742 235-488 limits assumed): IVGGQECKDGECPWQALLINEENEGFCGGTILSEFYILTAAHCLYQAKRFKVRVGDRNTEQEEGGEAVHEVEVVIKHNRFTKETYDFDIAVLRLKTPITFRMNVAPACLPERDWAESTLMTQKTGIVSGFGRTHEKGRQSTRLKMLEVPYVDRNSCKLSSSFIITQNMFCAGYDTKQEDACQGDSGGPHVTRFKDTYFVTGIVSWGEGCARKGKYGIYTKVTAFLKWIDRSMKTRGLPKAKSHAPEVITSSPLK

Prothrombin = Prothrombin (Homo sapiens, UniProt P00734); test: Binding affinity to thrombin
Trypsin = Trypsin (Homo sapiens, UniProt P07477+P07478+P35030); test: Binding affinity to trypsin; assay type: protein assay

Row | Ki (Coagulation factor VII) [µM] | 2PT [2] [µM] | Ki (Coagulation factor X) [µM] | Ki (Prothrombin) [µM] | Ki (Trypsin) [µM] | Structure (SMILES) | 2aPTT [1] [µM]
1 | 0.02 | 5.8 | – | – | – | CC(C)(C(=O)O)c1cc(-c2cccc(CNC(=O)Nc3ccc(C(=O)O)cc3)c2)c(O)c(-c2cc3c(N)[nH]ccc-3n2)c1 | >20
2 | – | – | 2.7 | 90 | 3.6 | N=C(N)c1ccc2[nH]c(-c3cccc(-c4cc(CNC(N)=O)ccc4O)c3O)nc2c1 | –
3 | 0.0026 | 2.4 | – | – | – | CC(C)(C(=O)O)c1cc(-c2cccc(CNC(=O)Nc3c(F)cccc3F)c2)c(O)c(-c2cc3c(N)[nH]ccc-3n2)c1 | >20
4 | 0.0013 | 4.5 | – | – | – | Nc1[nH]ccc2nc(-c3cc(C(=O)O)cc(-c4cccc(CNC(=O)[C@@H](O)Cc5ccccc5)c4)c3O)cc1-2 | 3.7
5 | 0.22 | – | 30 | 100 | 12 | O=C(NCc1cccc(-c2cccc(-c3cc4c[nH]ccc-4n3)c2O)c1)[C@@H](O)Cc1ccccc1 | –
6 | 0.081 | 12 | 54 | 99 | 38 | Nc1[nH]ccc2nc(-c3cccc(-c4cccc(CNC(=O)[C@@H](O)Cc5ccccc5)c4)c3O)cc1-2 | 22
7 | 0.015 | 6.4 | – | – | – | CC(C)(C(=O)O)c1cc(-c2cccc(CNC(=O)[C@@H](O)Cc3ccccc3)c2)c(O)c(-c2cc3c(N)[nH]ccc-3n2)c1 | 17

— ChEMBL document CHEMBL1146904, “Potent 4-amino-5-azaindole factor VIIa inhibitors” (Bioorg Med Chem Lett, 2006)
